# Screening results from PubChem BioAssay.
# Compounds with a hit are over-represented: about 2.6% of the library has one in this group of screens.
# rRNA inh HTS – reduced GFP signal of wild-type E. coli, primary screen, bacterial rRNA inhibitor project, GFP/RFP fluorescence, OD600, single point; E. coli WT GFP vs humanized-ribosome RFP mutants, 24 h; active compounds read low; DMSO median 0, no signal -100; GFP signal change (wild-type ribosome), % (no concentration beside the values); actives 1.6% (n = 350,000);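 active = significant combined selectivity score with lowered wild-type GFP, culture density cut under 30%, mutant RFP and density less affected; inactive = any of these conditions unmet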
# FN deposition inh – inhibitors of fibronectin matrix deposition, primary screen, AH1F cells, Alexa488-fibronectin fluorescence, plate reader | AH1F fibroblasts, overnight | actives 0.086% (n = 350,000) | AID 743247, 2014 | inhibition, % at 12.6 µM;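 active = mean inhibition across replicates of 30% or more, regardless of how many single replicates reach that level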;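 also: positive control wells lacked labelled fibronectin entirely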
#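 Material: AH1F fibroblast monolayer depositing Alexa488-labelled fibronectin into matrix | Input: 10000 AH1F cells/well | Medium: DMEM plus 2% serum, read in PBS | Reagent: Alexa488-fibronectin, 24 nM final in well | Compound dosing: One dose per compound, pinned | Schedule: 1 h adhesion, overnight exposure | Measured by: Fluorescence at 485 nm excitation, 525 nm emission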
# S100A4 inh HTS – inhibitors of S100A4-myosin IIA peptide binding, primary screen, biochemical, fluorescence polarization, TAMRA-MyoIIA peptide. Protein S100-A4 (Homo sapiens), P26447. inhibition, % at 10.7 µM. actives 0.14% (n = 360,000). AID 652163, 2013;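 active = mean inhibition of at least 70% across replicates, with every replicate also reaching that level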
# Target sequence (P26447 whole entry, looked up): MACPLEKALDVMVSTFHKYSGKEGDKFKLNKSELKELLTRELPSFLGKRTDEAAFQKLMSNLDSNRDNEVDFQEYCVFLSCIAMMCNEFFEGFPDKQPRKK
#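 Test system: S100A4 monomer protein; Medium: HEPES pH 7.2 with CaCl2, KCl, NaCl, DTT, Triton; Probe or stimulus: TAMRA-labelled myosin IIA heavy-chain peptide probe, 5 nM; Doses: one dose per compound; Times: polarization read 5 min after assay mix addition, stable 5–60 min; Benchmarks: neutral control DMSO, positive control TFP.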
# miR122 inh – miR-122 Renilla sensor signal increase in Huh7, primary screen, miR-122 inhibitor project, cell-based, single point, plate reader. Huh7 miR-122 Renilla luciferase sensor, 48 h; neutral wells = 0, positive control = 100. actives 0.3% (n = 340,000). AID 602342, 2012. activation (reporter increase), % at 12.5 µM;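 active = mean replicate activation score at least 90 and every replicate individually at or above 90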;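 also: higher luciferase means less miR-122 activity so hits act as miR-122 inhibitors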
# HIV Env fusion – inhibitors of HIV-1 Env-driven cell-cell fusion, primary screen, HeLa-JRFL effector, CEM21 target cells, luciferase; inhibition, % at 12.3 µM; actives 1.1% (n = 360,000);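 active = mean replicate inhibition score of at least 50 and every replicate individually at or above 50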;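 also: 0% = plate neutral controls and 100% = maraviroc near 300 nM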
# Vif inh – HIV Vif self-association inhibitors, primary screen, imaging, HEK293T, single point; HEK293T cells, Vif self-association by quenched fluorescence, 24 h; inhibition, % at 7.49 µM; actives 0.35% (n = 340,000); AID 602346, 2012; in the data active = inhibition above about 50%, passing the limit was not always enough
# * = called active by the depositor; u = inconclusive; x = not tested or not shown; [ ] = remark or other dose.
SMILES,rRNA inh HTS,FN deposition inh,S100A4 inh HTS,miR122 inh,HIV Env fusion,Vif inh
O=C(C[C@H]1C[C@H]2c3cc(NC(=O)C4CCC4)ccc3O[C@H]2[C@H](CO)O1)NCc1ccc2c(c1)OCO2,2.0,6.1,1.0,3.7[16.7 µM],81.1*[16.7 µM],x
O=S(=O)(Nc1ccccc1)c1ccc(-c2cnc(C3CC3)o2)cc1,-43.9,23.8,-3.0,159.0*,9.2,-7.0
Cc1cc(NS(=O)(=O)c2ccc(NC(=O)c3c(F)c(F)c(F)c(F)c3F)cc2)nc(C)n1,1.0,-0.7,-8.4,1.3,-1.6,-21.3
Cc1cc(CSc2ccccc2)ccc1NC(=O)c1ccc(CN2CCOCC2)cc1,x,9.2,x,x,68.3*,0.6
Cc1ccc(C(=O)NNC(=S)NC(=O)COc2ccccc2)cc1,-10.1,x,2.1,x,x,3.5
CC(=O)N(C)C[C@@H]1Oc2cc(C3=CCCCC3)ccc2S(=O)(=O)N([C@@H](C)CO)C[C@@H]1C,1.5,x,x,-2.0[16.7 µM],13.2[16.7 µM],x
Cc1nc(Sc2ccccc2)c(C#N)c(C)c1[N+](=O)[O-],-35.2*,8.1,-3.7,-1.2,-3.4,5.9
O=C(CSc1nc2ccccc2c(=O)n1-c1ccccc1F)Nc1ccc2c(c1)CCC2,4.9,31.4*,4.2,3.9,19.7,-20.8
CCSc1nc2cc(OC)c(OC)cc2c(=O)n1CCc1ccccc1,x,5.8,x,-6.1,42.5,-4.5
Cc1cc(C)cc(C(O)c2ncc(-c3ccccc3C)[nH]2)c1 (stereo not given),-10.1,2.3,-13.5,x,-4.2,-0.6
O=C(Nc1cccnc1)c1cccc(S(=O)(=O)Nc2cccc(Cl)c2)c1,-24.6,-6.5,-3.0,69.8,20.6,0.4
CCCC(=O)N1CC2(CCN(C(=O)NC(C)C)CC2)c2c(n(C)c3cc(OC)ccc23)[C@@H]1CO,-2.5,x,x,x,x,x
CCOc1ccc(N(C)S(=O)(=O)c2cc(-c3cc(C)no3)ccc2C(C)C)cc1,5.8,0.9,-4.8,8.3,78.6*,-5.1
CCC(=O)N1CC2(C1)[C@H](c1ccc(-c3ccccc3)cc1)[C@H](CO)N2C(C)=O,-2.1,x,x,x,x,x
COc1ccc(S(=O)(=O)N(C)C[C@H]2Oc3ccc(NC(=O)Nc4ccc5c(c4)OCO5)cc3CC(=O)N([C@H](C)CO)C[C@@H]2C)cc1,-2.0,x,-31.4,1.3[16.7 µM],-16.3[16.7 µM],x
CC(C)(C)C(=O)Nc1cc(S(=O)(=O)Nc2ccc(Cl)cc2)ccc1O,-2.8,-1.5,3.1,166.5*,6.2,-6.7
O=S(=O)(N[C@H]1CC[C@@H](CCn2cc(Cc3ccccc3)nn2)O[C@@H]1CO)c1ccccc1F,-3.5,2.5,-4.5,x,x,x
O=C(NCCCN1CCCC1=O)c1cc(-c2ccc(F)cc2)nc2ccccc12,-20.2*,x,3.0,-3.1,-73.4,0.4
O=C(c1cnccn1)N1CC[C@H]2[C@H](CO)Nc3ccc(C#Cc4cccnc4)cc3[C@H]21,-0.7,-14.2,-7.3,-0.1[16.7 µM],x,x
COc1ccccc1-n1cc([C@@H]2C[C@H]3CN(c4ccccc4)C(=O)[C@]34CCCN24)cn1,6.0,-4.6,-28.3,36.8,58.6*,7.0
CC1CCc2nc(NC(=O)c3ccc(S(=O)(=O)N4CCCc5ccccc54)cc3)sc2C1 (stereo not given),x,x,x,-5.4,x,-63.7
COc1cc(-c2nc3oc4ccccc4c(=O)c3c(=O)n2Cc2ccco2)cc(OC)c1OC,x,-7.6,x,-13.9,92.3*,2.5
Cc1noc(NS(=O)(=O)c2ccc(NC(=O)CSc3nc4c(cc3C#N)CCCC4)cc2)c1C,-24.7*,-0.3,5.3,-1.5,-3.1,7.8
O=C(C[C@@H]1C[C@H]2c3cc(NC(=O)C4CCC4)ccc3O[C@H]2[C@H](CO)O1)NCc1ccc2c(c1)OCO2,-0.5,-8.6,-22.6,-2.3[16.7 µM],5.7[16.7 µM],x
CC(C)CC#Cc1ccc([C@H]2[C@H]3CN(C(=O)NC(C)C)CC(=O)N3[C@H]2CO)cc1,0.2,x,x,x,x,x
SMILES,rRNA inh HTS,FN deposition inh,S100A4 inh HTS,miR122 inh,HIV Env fusion,Vif inh
CCCCN(C(C)=O)c1ccc2c(c1)C1CC2CCN1C(=O)OCc1ccccc1 (stereo not given),-28.2,10.7,0.0,-6.5,62.9*,-16.5
C[C@H](CO)N1C[C@H](C)[C@H](CN(C)C)Oc2cc(C#CC3(O)CCCC3)ccc2S1(=O)=O,7.9,2.9,42.8,2.5[16.7 µM],13.3[16.7 µM],x
CCCCNS(=O)(=O)c1ccc2nc(SCC(N)=O)[nH]c2c1,11.0,4.5,-4.0,153.0*,16.3,-1.9
CCOC(=O)Cn1nnnc1CN(CCc1ccccc1)Cc1cc2cc(CC)ccc2[nH]c1=O,x,4.4,x,1.1,119.0*,-16.3
COc1ccc2c3c([nH]c2c1)[C@@H](CO)N(C(=O)c1ccc(F)cc1)CC31CN(C(=O)Nc2ccc(F)cc2)C1,-6.5,x,x,x,x,x
COc1cccc(C(=O)N2C[C@H]3[C@@H](c4ccccc42)[C@@H](CO)N3C(C)=O)c1,6.0,x,7.5,-8.3[16.7 µM],x,x
O=C(Nc1cccc(Cl)c1)N1C[C@@H]2[C@H](c3ccccc31)[C@H](CO)N2C(=O)c1ccncc1,-24.8,x,-5.1,7.1[16.7 µM],x,x
COc1ccc(C2CC(c3ccc4ccccc4c3)=NN2C(=O)CN2CCC(C(N)=O)CC2)cc1 (stereo not given),-48.2*,x,-1.0,-2.0,-18.2,13.5
C[C@H](CO)N1C[C@H](C)[C@H](CN(C)Cc2ccc(C(=O)Nc3ccccc3N)cc2)Oc2ccc(NC(=O)CCC(F)(F)F)cc2CC1=O,-3.4,-22.8,5.7,97.7*[16.7 µM],-180.9[16.7 µM],x
COc1ccc2c3c(n(C)c2c1)[C@H](CO)N(C(=O)CC1CC1)CC31CCN(Cc2ccncc2)CC1,1.2,x,4.9,x,x,x
Cn1c(N)c(C(=O)COC(=O)CSc2ccc3ccccc3c2)c(=O)n(C)c1=O,-20.2,1.9,-3.9,x,-1.2,-2.0
Cc1cc(NS(=O)(=O)c2ccc(NC(=O)c3ccc(Cl)cc3Cl)cc2)no1,-5.5,1.9,-3.6,x,-32.8,55.2*
CCOC(=O)c1c(C)[nH]c(C(=O)OCC(=O)Nc2cc(C)ccc2OC)c1C,x,3.5,x,-3.4,-3.2,-3.0
Cc1ccccc1S(=O)(=O)N[C@H]1CC[C@H](CCn2cc(-c3ccc(F)cc3)nn2)O[C@@H]1CO,3.8,-12.1,32.3,-9.5[16.7 µM],-0.6[16.7 µM],x
COc1ccc(C2(C)NC(=O)N(CC(=O)Nc3ccc(-c4nc5ccc(C)cc5s4)cc3)C2=O)cc1 (stereo not given),12.4,4.6,-11.8,0.6,-46.6,-10.5
COc1ccc(C2CC(c3ccccc3O)=NN2c2ccccc2)cc1 (stereo not given),-21.1*,-13.2,-0.5,x,13.0,-5.6
Cc1ccc(S(=O)(=O)N/N=C/c2ccc(OCC(=O)Nc3ccccc3Cl)cc2)cc1,-0.5,5.3,-0.2,219.5*,u,-7.2
